Measured values taken from ChEMBL document CHEMBL1126291 (J Med Chem, 1992).

Tests used:
Assay type in all cases: functional
Leishmania donovani [1] = assay: Growth inhibition of Leishmania donovani promastigotes by the compound at 14 uM
Procedure, shortened: (§1)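 Seeded at 0.5 × 10^6 cells per well. Compounds added a few hours later in water. Cells counted by hemacytometer after 3 days, against untreated cultures. Duplicates.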

Leishmania donovani [2] = assay: Growth inhibition of Leishmania donovani promastigotes by the compound at […]; conditions: for inhibition at […]: Leishmania donovani
Leishmania donovani [3] = assay: Growth inhibition of Leishmania donovani promastigotes by the compound at 1.3 uM; procedure, shortened: as §1

NC(CC[C@H](N)C(=O)O)C[C@H]1OC(N2CCC(=O)NC2=O)[C@H](O)[C@@H]1O (stereo partly specified)
inhibition at 14 µM (Leishmania donovani [1]): 19%

Nc1ncnc2c1ncn2[C@@H]1O[C@H](C[C@@H](N)CC[C@H](N)C(=O)O)[C@@H](O)[C@H]1O (stereo in doubt; form 2) [SINEFUNGIN]
Inhibition (Leishmania donovani [2]): 88%

NC(CC[C@H](N)C(=O)O)C[C@H]1OC(n2ccc(=O)[nH]c2=O)[C@H](O)[C@@H]1O (stereo partly specified)
inhibition at 14 µM (Leishmania donovani [1]): 20%

Nc1ncnc2c1ncn2[C@@H]1O[C@H](C[C@H](N)CC[C@H](N)C(=O)O)[C@@H](O)[C@H]1O
inhibition at […] (Leishmania donovani [2]): 34%
inhibition at 1.3 µM (Leishmania donovani [3]): 91%

Nc1ncnc2c1ncn2[C@@H]1O[C@H](C[C@@H](N)CC[C@H](N)C(=O)O)[C@@H](O)[C@H]1O (stereo in doubt; form 1) [SINEFUNGIN]
inhibition at […] (Leishmania donovani [2]): 100%
